Bioassay records (PubChem)
This is a sample that favours compounds with a hit; in the whole collection about 9.8% have one here.
Rad51 HR inh: blocks human Rad51 in homologous recombination; 200,000 tested, 0.085% active; AID 1385; Q06609; inhibition, % at 10 µM; hRad51 DNA strand exchange, fluorescence dequenching;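 active = inhibition above 40% at the single screening dose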;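 also: 0% = DMSO control wells and 100% = blanks with heterologous ssDNA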
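Test system – preformed human Rad51 ssDNA filaments · Reagent – Donor/quencher-labelled 47-bp dsDNA substrate · Incubation – 37 °C 15-min filament assembly, 30-min compound preincubation, 15-min exchange · Signal – FRET fluorescence dequenching, excitation 485 nm, emission 520 nm · Read-out – percent inhibition from fluorescence, normalised to plate control and blank means · Benchmarks – plate control and blank wells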
m-calpain inh: calpain II (pig) inhibition | 220,000 tested, 0.37% active | purified calpain II, fluorogenic peptide substrate, 30 min | inhibition, % at 16 µM;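 active = inhibition above about 50%, limit read from the data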
PMI act satM6P: PMI (human) activation, high substrate | P34949 | coupled PMI enzyme assay, resazurin fluorescence, 20 min; hits give high values; 1 = untreated enzyme, 0 = substrate-free blank | activation factor at 20 µM | 190,000 tested, 0.34% active | AID 1216;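 active = activation factor of 2 or more at 20 µM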
Target sequence (P34949 whole entry, looked up): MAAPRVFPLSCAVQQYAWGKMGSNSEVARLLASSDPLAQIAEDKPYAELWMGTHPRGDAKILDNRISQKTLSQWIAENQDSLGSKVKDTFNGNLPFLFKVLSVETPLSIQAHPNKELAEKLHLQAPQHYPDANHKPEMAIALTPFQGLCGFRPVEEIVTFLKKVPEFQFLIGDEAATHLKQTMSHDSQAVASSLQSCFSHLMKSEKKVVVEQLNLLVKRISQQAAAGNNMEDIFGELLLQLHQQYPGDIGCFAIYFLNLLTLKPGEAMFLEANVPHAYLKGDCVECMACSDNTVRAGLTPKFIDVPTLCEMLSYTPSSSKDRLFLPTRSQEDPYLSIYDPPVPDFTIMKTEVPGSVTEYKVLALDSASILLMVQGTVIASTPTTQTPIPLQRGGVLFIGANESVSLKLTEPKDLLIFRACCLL
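Test system: human phosphomannose isomerase with PGI, G6PDH, diaphorase coupling enzymes / Doses: 20 µM compound, 1% DMSO / Times: enzyme reaction with compound 20 min at room temperature / Measured by: Diaphorase-driven resazurin-to-resorufin fluorescence, excitation 544, emission 590 nm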
WT yeast gro inh: growth inhibition of WT yeast, mitochondrial fusion screen. mitochondrial fusion phenotypic screen, WT strain. inhibition, % at 10 µM. 190,000 tested, 2.1% active. AID 1362; in the data active = inhibition above about 58%; tested in S. cerevisiae
Lmaj promast: Leishmania major promastigote growth inhibition; Leishmania major promastigotes, resazurin fluorescence viability; inhibition, % at 10 µM; 200,000 tested, 9% active; AID 1063; in the data active = inhibition above about 50%;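 also: promastigotes grown with compound for 44 hours at 28 °C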
PMI activator: increases human mannose-6-phosphate isomerase activity | activation factor at 20 µM | AID 1214 | purified human PMI, coupled resazurin fluorescence, 20 min; hits give high values; 1 = vehicle control, 0 substrate-free wells | 190,000 tested, 0.005% active | P34949;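 active = activation factor of 2 or more at 20 µM, relative to plate controls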
Starred values were filed as active, the others as inactive; i = inactive; nt = no result shown.

SMILES | Rad51 HR inh | m-calpain inh | PMI act satM6P | WT yeast gro inh | Lmaj promast | PMI activator
Cc1ccc(C(=O)CN(C(=O)c2ccc(Cl)cc2)N2C(=O)CCC2=O)cc1 | 6 | 19 | 1 | 1 | 89* | 1
CCCCCCC(=O)Nc1nc(C)c(-c2csc(Nc3ccc(Cl)cc3)n2)s1 | 0 | -12 | 0.7 | -4 | 52* | 0.6
c1ccc2c(C3=NNC(=NC4CCCCC4)SC3)c[nH]c2c1 | 1 | 75* | 0.9 | 23 | 93* | 0.8
CC(C)OP(=O)(OC(C)C)C(NC(=O)c1ccccc1Br)C(N)=O (stereo not drawn) | 9 | 0 | nt | nt | nt | nt
O=C(c1ccccc1NS(=O)(=O)c1cccc2cccnc12)N1CCOCC1 | -6 | -4 | 1 | 0 | -6 | 1.1
CC(C)Oc1ccccc1C1Nc2ccccc2C(=O)N1c1ccc2c(c1)OCCO2 (stereo not drawn) | -2 | -479 | 0.9 | 34 | 63* | 0.9
Cc1cc(C(=O)Nc2nc(-c3ccccn3)cs2)ccc1[N+](=O)[O-] | 8 | -19 | 2.4* | 62* | 100* | 1.8
CC#CC[N+](C)(C)CCCCCCCCCC | nt | 8 | nt | nt | nt | nt
CC(C)c1cccc(C(C)C)c1NC(=O)Cn1c(=O)cnc2ccccc21 | 1 | 8 | 1 | 11 | 92* | 1
O=C(c1ccccc1)N1CCN(C2c3cccc4cccc(c34)C2NS(=O)(=O)c2ccccc2)CC1 (stereo not drawn) | -3 | -105 | 0.9 | 11 | 99* | 0.8
O=S(=O)(Nc1cccc2c1CCCC2)c1cccc(C(F)(F)F)c1 | nt | 18 | 0.9 | 31 | 44 | 0.8
O=c1cc2c(nn1Cc1ccccc1Cl)-c1ccccc1CC2 | 5 | 17 | 1 | 69* | 2 | 0.9
CCNCc1cc(Cl)c(OCc2ccccc2)c(OCC)c1 | 1 | -12 | 1.1 | 12 | 100* | 1.1
CCCN(CCC)CCCNC(=O)c1cc2c(=O)n(C)c3ccccc3c2n1C | -3 | -44 | 1 | 14 | 51* | 1
COc1ccc(CCN(C(=O)C(F)(F)F)C(C(=O)NC2CCCCC2)c2ccc(C)s2)cc1 (stereo not drawn) | 0 | -29 | 0.9 | 3 | 68* | 0.9
Cc1cc(/C=C2\SC(=S)NC2=O)cc(C)c1O | -23 | 6 | nt | nt | nt | nt
CN(C)CCCNC(=O)c1ccc(-c2nc(-c3ccc(Cl)cc3)cs2)cc1 | -3 | -422 | 1 | 91 | 101* | 1.1
O=C1c2ccccc2C(O)N1Cc1cccs1 (stereo not drawn) | -9 | 21 | 0.9 | -18 | -1 | 0.8
CC(=O)c1cccc(NC(=S)NC(=O)c2ccc(Br)cc2)c1 | 12 | 20 | 1.1 | 6 | 54* | 1.1
CN(C)c1ccc(NC(=O)CC(NCc2ccccn2)C(=O)O)cc1 (stereo not drawn) | 0 | -1 | 0.5 | -7 | -8 | 0.7
Cc1cc(C)n(-c2nnc(NCc3ccc(Cl)cc3)nn2)n1 | 6 | 41 | 0.7 | 18 | 91* | 1
CCCS(=O)(=O)N1CCC(C(=O)N2CCN(Cc3ccccc3)CC2)CC1 | 1 | -11 | 1 | 1 | -2 | 1
Cc1nn(C)cc1C(C(=O)NC1CCCCC1)N(C(=O)Cc1cccs1)c1ccc(F)cc1 (stereo not drawn) | -9 | 16 | 1.1 | 8 | 70* | 0.9
O=C(Nc1ccc2nc3n(c(=O)c2c1)CCCC3)c1ccccc1[N+](=O)[O-] | 0 | -1 | 0.9 | -1 | 56* | 0.9
COc1ccc(N2C(=O)CC(NNc3nc4ccccc4s3)C2=O)cc1 (stereo not drawn) | nt | 3 | nt | nt | nt | nt
SMILES | Rad51 HR inh | m-calpain inh | PMI act satM6P | WT yeast gro inh | Lmaj promast | PMI activator
O=C(O)c1cc(Br)ccc1NN=C1CCCCC1 | 0 | -7 | 2.9* | -10 | -10 | 1.8
CC(C1CC2CCC1C2)n1c(COc2ccccc2F)nnc1SCC(N)=O (stereo not drawn) | nt | -3 | 1.1 | 15 | 11 | 1.1
O=C(/C=C/c1ccccc1)/C=C/c1ccccc1 | 14 | 10 | 0.9 | 57 | 100* | 1
O=C(/C=C/c1ccc(Cl)cc1Cl)c1ccc[nH]1 | 33 | -18 | 0.9 | 42 | 27 | 0.9
Cc1cc2c(cc1C)-c1nnc(-c3ccc4ccccc4n3)n1C(C)(C)C2 | nt | 17 | 1 | 1 | 47 | 1
COC(=O)c1ccc(-n2c(C)cc(C(=O)COC(=O)CNS(=O)(=O)c3ccc(C)cc3)c2C)cc1 | 14 | 36 | 1 | 22 | -8 | 0.9
CN(C)c1ccc(/C=N/NC(=O)c2nonc2N)cc1[N+](=O)[O-] | 6 | -12 | 0.8 | 5 | -6 | 0.9
Cc1ccc(C)c(-n2c(-c3ccc(Br)cc3)csc2=NC(=O)c2ccccc2F)c1 | 13 | -19 | nt | nt | nt | nt
O=C(CCCn1c(=S)[nH]c2ccccc2c1=O)N1CCN(c2cccc(Cl)c2)CC1 | -3 | -83 | 1 | 17 | -5 | 1
COc1ccc(-c2cc(-c3ccccc3)c(C#N)c(S(C)(=O)=O)n2)cc1 | -7 | -205 | 1.1 | -32 | 98* | 1.1
N#Cc1cc2cc3c(cc2nc1N1CCOCC1)OCO3 | -1 | -453 | 2.1* | -2 | -3 | 1.7
O=S(=O)(NCC(c1cccnc1)N1CCN(c2ccccc2)CC1)c1cccs1 (stereo not drawn) | 0 | -22 | 0.9 | 20 | 89* | 0.9
Cc1c(CN(C)C)c2c(n1Cc1ccccc1)C(=O)c1ccccc1-2 | -4 | 15 | 0.9 | 16 | 75* | 0.9
CCCCN(C)CCCNC(=O)c1cn(CC)c2ccc(S(=O)(=O)N3CCc4ccccc4C3)cc2c1=O | -7 | 15 | 0.8 | 4 | 99* | 0.9
CC1=C(C(=O)Nc2ccccc2)C(c2ccncc2)C(C#N)=C(SCC(=O)Nc2ccccc2)N1 (stereo not drawn) | -5 | i | 1.3 | 2 | 99* | 1.2
CC(=O)Nc1cc(C(=O)N2CCCC2)ccc1Sc1ccc(C)cc1 | 1 | 12 | 1 | -6 | 21 | 1
O=C(NC1CCCCC1)C1Cc2ccccc2CN1S(=O)(=O)c1ccc(F)cc1 (stereo not drawn) | 4 | 12 | 0.8 | 17 | 43 | 0.9
Cc1ccc(NC(=O)/C(C#N)=N/Nc2ccc(C(=O)O)cc2)c(C)c1 | nt | 8 | nt | nt | nt | nt
CC(OC(=O)c1ccncc1)C(=O)Nc1ccc([N+](=O)[O-])cc1Cl (stereo not drawn) | 15 | -9 | 1.1 | -5 | 2 | 1.1
CC(=O)Nc1nc2ccccc2n1Cc1ccccc1C | -12 | -8 | 0.9 | 9 | 96* | 0.9
COc1ccc(N2CCN(c3ncnc4c3[nH]c3ccccc34)CC2)cc1 | -6 | 15 | 0.9 | 0 | 14 | 0.8
CC(C)N(C(=O)CS(=O)(=O)c1ccc(Cl)c(Cl)c1)C(C)C | 3 | 11 | 1 | 0 | 85* | 1
